Measurements: ChEMBL document CHEMBL1125836, “Disubstituted tetrahydrofurans and dioxolanes and PAF antagonists” (J Med Chem, 1991)
Values joined by “and” are separate entries in the source; they are usually repeats but may differ in a detail not shown here. Equal values may be shown once.

Species: Rattus norvegicus
Assay: Activity expressed as the dose required to reduce the lowering of the arterial blood pressure caused by PAF by 50%.
Type: functional
Conditions: Artery, read-out: ID50 (the source's name)
In short: (§1)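 Male Sprague-Dawley rats (180–220 g) anesthetized with sodium pentobarbital (50 mg/kg ip). Carotid arterial pressure was recorded. Compound was given iv in saline (1 mL/kg) via femoral vein 3 min before PAF (0.5 μg/kg iv); vehicle controls.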

Row | Structure (SMILES) | ED50
1 | CC1OCC(COC(=O)CCCCC[n+]2ccsc2)O1.Cc1ccc(S(=O)(=O)[O-])cc1 (stereo not given) | > 5 mg/kg
2 | CCCCCCCCCCCCCCC1COC(COC(=O)CCCCC[n+]2ccsc2)C1.Cc1ccc(S(=O)(=O)[O-])cc1 (stereo not given) | > 5 mg/kg
3 | CCCCCCCCCCCCCCCCCC1OCC(COCCCCCCCC[n+]2ccsc2)O1.Cc1ccc(S(=O)(=O)[O-])cc1 (stereo not given) | > 5 mg/kg

Molecular target: Platelet-activating factor receptor (Rattus norvegicus) (UniProt P46002)
Assay: Activity expressed as the dose required to reduce the lowering of the arterial blood pressure caused by PAF by 50%
Type: functional
Conditions: Artery
In short: as §1

Sequence of Platelet-activating factor receptor (Rattus norvegicus) (P46002 whole entry): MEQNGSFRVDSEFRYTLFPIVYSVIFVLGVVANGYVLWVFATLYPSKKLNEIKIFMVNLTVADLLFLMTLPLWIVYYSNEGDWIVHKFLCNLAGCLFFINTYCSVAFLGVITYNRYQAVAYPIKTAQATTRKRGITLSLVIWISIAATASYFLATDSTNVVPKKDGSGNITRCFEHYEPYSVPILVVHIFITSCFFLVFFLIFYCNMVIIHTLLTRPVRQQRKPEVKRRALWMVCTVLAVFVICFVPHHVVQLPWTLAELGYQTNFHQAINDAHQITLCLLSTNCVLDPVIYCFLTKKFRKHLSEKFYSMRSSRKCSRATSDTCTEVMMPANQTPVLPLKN

Row | Structure (SMILES) | ID50
4 | CCCCCCCCCCCCCCCCCC1OCC(COC(=O)CCCCC[n+]2ccsc2)O1 (stereo not given) | 0.88 mg/kg
5 | CCCCCCCCCCCCCCCCCCOCC1COC(COC(=O)Nc2cc[n+](CC)cc2)C1 (stereo not given) | > 5 mg/kg
6 | CCCCCCCCCCCCCCCCCC1OCC(COCCCCCC[n+]2cccc3ccccc32)O1 (stereo not given) | 3.8 mg/kg
7 | CCCCCCCCCCCCCCCNC(=O)OCC1CC(COC(=O)N(Cc2cccc[n+]2CC)C(C)=O)CO1 (stereo in doubt; form 2) | 0.042 mg/kg
8 | CCCCCCCCCCCCCCCCCCOCC1COC(COC(=O)N(Cc2cc[n+](CC)cc2)C(C)=O)C1 (stereo not given) | 1.6 mg/kg
9 | CCCCCCCCCCCCCCCCCC1OCC(COCCCCCC[n+]2ccccc2)O1 (stereo not given) | > 5 mg/kg
10 | CCCCCCCCCCCCCCC1COC(COCCCC[n+]2ccsc2)C1 (stereo not given) | > 5 mg/kg
11 | CCCCCCCCCCCCCCOCC1COC(COC(=O)N(Cc2cccc[n+]2CC)C(C)=O)C1 (stereo not given) | 0.087 mg/kg
12 | CCCCCCCCCCCCCCCCCC1OCC(COCCCCCC[n+]2ccsc2)O1 (stereo not given) | 1.3 mg/kg
13 | CCCCCCCCCCCCCCCCCCOCC1COC(COC(=O)CCCCC[n+]2ccsc2)C1 (stereo not given) | 2.4 mg/kg
14 | CCCCCCCCCCCCCCCCOCC1COC(COC(=O)NCc2cccc[n+]2CC)C1 (stereo not given) | > 5 mg/kg
15 | CCCCCCCCCCCCCCCCOCC1OCC(COCCCCCC[n+]2ccsc2)O1 (stereo not given) | 1.8 mg/kg
16 | CCCCCCCCCCCCCCCCOCC1CC(COCCCCCC[n+]2ccsc2)CO1 (stereo not given) | 1.8 mg/kg
17 | CCCCCCCCCCCCCCCC1CCC(COCCCCCC[n+]2ccsc2)O1 (stereo not given) | 2 mg/kg
18 | CCCCCCCCCCCCCCCCOCC1CC(COC(=O)N(Cc2cccc[n+]2CC)C(C)=O)CO1 (stereo not given) | 0.027 mg/kg and 0.02 mg/kg
19 | CCCCCCCCCCCCCCCCCCCC1OCC(COC(=O)CCCCC[n+]2ccsc2)O1 (stereo not given) | 5.1 mg/kg
20 | CCCCCCCCCCCCCCCNC(=O)OCC1CC(COC(=O)N(Cc2cccc[n+]2CC)C(C)=O)CO1 (stereo not given) | 0.049 mg/kg
21 | CCCCCCCCCCCCCCCCCCOCC1COC(COC(=O)N(Cc2cccc[n+]2CC)C(C)=O)C1 (stereo not given) | 0.035 mg/kg
22 | CCCCCCCCCCCCCCCC1CCC(COC(=O)N(Cc2cccc[n+]2CC)C(C)=O)O1 (stereo not given) | 0.15 mg/kg
23 | CCCCCCCCCCCCCCCCOCC1COC(COC(=O)N(Cc2ccccn2)C(C)=O)C1 (stereo not given) | > 5 mg/kg
24 | CCCCCCCCCCCCCCCCOCC1COC(COC(=O)N(C(C)=O)c2ccc[n+](CC)c2)C1 (stereo not given) | 0.13 mg/kg
25 | CCCCCCCCCCCCCC1OCC(COC(=O)CCCCC[n+]2ccsc2)O1 (stereo not given) | > 5 mg/kg
26 | CCCCCCCCCCCCCCC1COC(COCCCCCCC[n+]2ccsc2)C1 (stereo not given) | 1.5 mg/kg
27 | CCCCCCCCCCCCCCCCOCC1COC(COC(=O)NCCc2cccc[n+]2CC)C1 (stereo not given) | > 5 mg/kg

Row | Structure (SMILES) | ID50
28 | CCCCCCCCCCCCCCCCOCC1COC(COCCCCCC[n+]2ccsc2)C1 (stereo not given) | 1.2 mg/kg
29 | CCCCCCCCCCCCCCCCCC1COC(COC(=O)N(Cc2cccc[n+]2CC)C(C)=O)O1 (stereo not given) | 0.074 mg/kg
30 | CCCCCCCCCCCCCCOCC1COC(COCCCCCC[n+]2ccsc2)C1 (stereo not given) | 3.1 mg/kg
31 | CCCCCCCCCCCCCCCCCC1OCC(COCCCCCC[N+](C)(C)C)O1 (stereo not given) | > 5 mg/kg
32 | CCCCCCCCCCCCOCC1COC(COCCCCCCC[n+]2ccsc2)C1 (stereo not given) | 3.7 mg/kg
33 | CCCCCCCCCCCCCCCCOCC1COC(COC(=O)N(Cc2cccc[n+]2CC)C(=O)OCC)C1 (stereo not given) | 0.035 mg/kg
34 | CCCCCCCCCCCCCCOCC1COC(COC(=O)N(Cc2cccc[n+]2CC)C(C)=O)O1 (stereo not given) | 0.2 mg/kg
35 | CCCCCCCCCCCCCCCCOCC1OCC(COC(=O)CCCCC[n+]2ccsc2)O1 (stereo not given) | 1.1 mg/kg
36 | CCCCCCCCCCCCCCCCCCOCC1CC(COCCCCC[n+]2ccsc2)CO1 (stereo not given) | 2.5 mg/kg
37 | CCCCCCCCCCCCCCOCC1COC(COCCCCCCC[n+]2ccsc2)C1 (stereo not given) | 1.4 mg/kg
38 | CCCCCCCCCCCCCCC1COC(COC(=O)N(Cc2cccc[n+]2CC)C(C)=O)C1 (stereo not given) | 0.24 mg/kg
39 | CCCCCCCCCCCCCCC1COC(COCCCCCCCC[n+]2ccsc2)C1 (stereo not given) | 2.3 mg/kg
40 | CCCCCCCCCCCCCCCCCCOCC1CC(COCCCCCCC[n+]2ccsc2)CO1 (stereo not given) | 2.1 mg/kg
41 | CCCCCCCCCCCCCCCCCC1CCC(COC(=O)N(Cc2cccc[n+]2CC)C(C)=O)O1 (stereo not given) | 0.15 mg/kg
42 | CCCCCCCCCCCCCCCCC1COC(COCCCCCCC[n+]2ccsc2)C1 (stereo not given) | 2 mg/kg
43 | CCCCCCCCCCCCCCC1COC(COCCCCCC[n+]2cccc3ccccc32)C1 (stereo not given) | 3 mg/kg
44 | CCCCCCCCCCCCCCCCCC1OCC(COCCCC[n+]2ccsc2)O1 (stereo not given) | > 5 mg/kg
45 | CCCCCCCCCCCCCCC1COC(COP(=O)([O-])OCC[n+]2ccccc2)C1 (stereo not given) | > 5 mg/kg
46 | CCCCCCCCCCCCCCCCCCOCC1COC(COC(=O)NCc2cc[n+](CC)cc2)C1 (stereo not given) | > 5 mg/kg
47 | CCCCCCCCCCCCCCCCCCNC(=O)OCC(COC(=O)N(Cc1cccc[n+]1CC)C(C)=O)OC (stereo not given) | 0.0078 mg/kg and 0.011 mg/kg
48 | CCCCCCCCCCCCCCCCOCC1OCC(COCCCC[n+]2ccsc2)O1 (stereo not given) | 2.7 mg/kg
49 | CCCCCCCCCCCCCCCC1OCC(COC(=O)CCCCC[n+]2ccsc2)O1 (stereo not given) | 0.86 mg/kg
50 | CCCCCCCCCCCCCCCCCC1OCC(COC(=O)N(Cc2cccc[n+]2CC)C(C)=O)O1 (stereo not given) | 0.24 mg/kg
51 | CCCCCCCCCCCCCCCNC(=O)OCC1COC(COC(=O)N(Cc2cccc[n+]2CC)C(C)=O)C1 (stereo not given) | 0.067 mg/kg and 0.033 mg/kg

Row | Structure (SMILES) | ID50
52 | CCCCCCCCCCCCCCCCOCC1COC(COC(=O)N(CCc2cccc[n+]2CC)C(C)=O)C1 (stereo not given) | > 5 mg/kg
53 | CCCCCCCCCCCCCCC1COC(COCCCCCC[N+](C)(C)C)C1 (stereo not given) | > 5 mg/kg
54 | CCCCCCCCCCCCCCC1COC(COCCCCCC[n+]2ccsc2)C1 (stereo in doubt; form 1) | 2.5 mg/kg
55 | CCCCCCCCCCCCCCC1COC(COCCCCCC[n+]2ccsc2)C1 (stereo in doubt; form 2) | 2.9 mg/kg
56 | CCCCCCCCCCCCCCCCCC1OCC(COP(=O)([O-])OCC[n+]2ccccc2)O1 (stereo not given) | > 5 mg/kg
57 | CCCCCCCCCCCCCCCNC(=O)OCC1CC(COC(=O)N(Cc2cccc[n+]2CC)C(C)=O)CO1 (stereo in doubt; form 1) | 0.057 mg/kg
58 | CCCCCCCCCCCCCCCC1CCC(COC(=O)CCCCC[n+]2ccsc2)O1 (stereo not given) | 1.2 mg/kg
59 | CCCCCCCCCCCCCCCCCCOCC1OCC(COC(=O)N(Cc2cccc[n+]2CC)C(C)=O)O1 (stereo not given) | 0.041 mg/kg
60 | CCCCCCCCCCCCCCCCCC1OCC(COCCCCCC[n+]2cscc2C)O1 (stereo not given) | 3.1 mg/kg
61 | CCCCCCCCCCCCCCCCOCC1COC(COC(=O)N(Cc2cccc[n+]2CC)C(C)=O)O1 (stereo not given) | 0.057 mg/kg and 0.029 mg/kg
62 | CCCCCCCCCCCCCCC1COC(COP(=O)([O-])OCC[N+](C)(C)C)C1 (stereo not given) | > 5 mg/kg
63 | CCCCCCCCCCCCCCCCCCOCC1CC(COC(=O)CCCCC[n+]2ccsc2)CO1 (stereo not given) | 1.1 mg/kg
64 | CCCCCCCCCCCCCCCCCCC1COC(COC(=O)N(Cc2cccc[n+]2CC)C(C)=O)C1 (stereo not given) | 0.23 mg/kg
65 | CCCCCCCCCCCCCCCCCC1CC(COC(=O)N(Cc2cccc[n+]2CC)C(C)=O)CO1 (stereo not given) | 0.052 mg/kg
66 | CCCCCCCCCCCCCCCCCC1OCC(COP(=O)([O-])OCC[N+](C)(C)C)O1 (stereo not given) | > 5 mg/kg
67 | CCCCCCCCCCCCCCCCOCC1COC(COC(=O)N(Cc2cccc[n+]2C)C(C)=O)C1 (stereo not given) | 0.24 mg/kg
68 | CCCCCCCCCCCCCCCCCCOCC1COC(COC(=O)N(Cc2cccc[n+]2CC)C(C)=O)O1 (stereo not given) | 0.017 mg/kg
69 | CCCCCCCCCCCCCCCCOCC1COC(COC(=O)N(Cc2cccc[n+]2CC)C(C)=O)C1 (stereo not given) | 0.044 mg/kg and 0.035 mg/kg
70 | CCCCCCCCCCCCCCCCCC1OCC(COCCCCCC[N+]2(C)CCOCC2)O1 (stereo not given) | > 5 mg/kg
71 | CCCCCCCCCCCCCCCCCCOCC1COC(COC(=O)N(Cc2ccc[n+](CC)c2)C(C)=O)C1 (stereo not given) | > 5 mg/kg
72 | CCCCCCCCCCCCCCCCOCC1COC(COC(=O)CCCCC[n+]2ccsc2)C1 (stereo not given) | 1.7 mg/kg
73 | CCCCCCCCCCCCCCCCOCC1OCC(COC(=O)N(Cc2cccc[n+]2CC)C(C)=O)O1 (stereo not given) | 0.024 mg/kg
74 | CCCCCCCCCCCCCCCCOCC1CCC(COC(=O)N(Cc2cccc[n+]2CC)C(C)=O)O1 (stereo not given) | 0.036 mg/kg
75 | CCCCCCCCCCCCCCCCOCC1COC(COC(=O)N(C(C)=O)c2cc[n+](CC)cc2)C1 (stereo not given) | > 5 mg/kg
